{"source": "ChEMBL document CHEMBL1165943", "about": "“Design and synthesis of new anticancer pyrimidines with multiple-kinase inhibitory effect” (Bioorg Med Chem, 2010)", "key": {"[1]": {"assay": "Cytotoxicity against human RPMI8266 cells assessed as cell growth at 0.001 uM after 48 hrs by sulforhodamine B assay", "type": "functional", "conditions": "read-out: Activity"}, "[2]": {"tested_on": "HOP-62", "assay": "Cytotoxicity against human HOP62 cells assessed as cell growth at 0.001 uM after 48 hrs by sulforhodamine B assay", "type": "functional", "conditions": "HOP-62, 48 h, read-out: Activity"}, "[3]": {"tested_on": "HOP-92", "assay": "Cytotoxicity against human HOP92 cells assessed as cell growth at 0.001 uM after 48 hrs by sulforhodamine B assay", "type": "functional", "conditions": "HOP-92, 48 h, read-out: Activity"}, "[4]": {"tested_on": "NCI-H226", "assay": "Cytotoxicity against human NCI-H226 cells assessed as cell growth at 0.001 uM after 48 hrs by sulforhodamine B assay", "type": "functional", "conditions": "NCI-H226, 48 h, read-out: Activity"}, "[5]": {"tested_on": "SK-MEL-28", "assay": "Cytotoxicity against human SK-MEL-28 cells assessed as cell growth at 0.001 uM after 48 hrs by sulforhodamine B assay", "type": "functional", "conditions": "SK-MEL-28, 48 h, read-out: Activity"}, "[6]": {"tested_on": "CCRF-CEM", "assay": "Cytotoxicity against human CCRF-CEM cells assessed as cell growth at 100 nM after 48 hrs by sulforhodamine B assay", "type": "functional", "conditions": "read-out: Activity"}, "[7]": {"tested_on": "HOP-92", "assay": "Cytotoxicity against human HOP92 cells assessed as cell growth at 100 nM after 48 hrs by sulforhodamine B assay", "type": "functional", "conditions": "HOP-92, 48 h, read-out: Activity"}, "[8]": {"tested_on": "CCRF-CEM", "assay": "Cytotoxicity against human CCRF-CEM cells assessed as cell growth at 0.01 uM after 48 hrs by sulforhodamine B assay", "type": "functional", "conditions": "read-out: Activity"}, "[9]": {"tested_on": "HOP-92", "assay": "Cytotoxicity against human HOP92 cells assessed as cell growth at 0.01 uM after 48 hrs by sulforhodamine B assay", "type": "functional", "conditions": "HOP-92, 48 h, read-out: Activity"}, "[10]": {"tested_on": "HCC 2998", "assay": "Cytotoxicity against human HCC2998 cells assessed as cell growth at 0.01 uM after 48 hrs by sulforhodamine B assay", "type": "functional", "conditions": "HCC 2998, 48 h, read-out: Activity"}, "[11]": {"tested_on": "PC-3", "assay": "Cytotoxicity against human PC3 cells assessed as cell growth at 10 uM after 48 hrs by sulforhodamine B assay", "type": "functional", "conditions": "PC-3, 48 h, read-out: Activity"}, "[12]": {"tested_on": "CCRF-CEM", "assay": "Cytotoxicity against human CCRF-CEM cells assessed as cell growth at 1 uM after 48 hrs by sulforhodamine B assay", "type": "functional", "conditions": "read-out: Activity"}, "[13]": {"assay": "Cytotoxicity against human RPMI8266 cells assessed as cell growth at 1 uM after 48 hrs by sulforhodamine B assay", "type": "functional", "conditions": "read-out: Activity"}, "[14]": {"tested_on": "HOP-92", "assay": "Cytotoxicity against human HOP92 cells assessed as cell growth at 1 uM after 48 hrs by sulforhodamine B assay", "type": "functional", "conditions": "HOP-92, 48 h, read-out: Activity"}, "[15]": {"tested_on": "PC-3", "assay": "Cytotoxicity against human PC3 cells assessed as cell growth at 0.01 uM after 48 hrs by sulforhodamine B assay", "type": "functional", "conditions": "PC-3, 48 h, read-out: Activity"}, "[16]": {"assay": "Growth inhibition of human RPMI8266 cells after 48 hrs by sulforhodamine B assay", "type": "functional", "in_short": "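Cells grown in RPMI 1640 with 5% FBS and 2 mM L-glutamine, seeded at 5,000–40,000 cells/well according to doubling time. After 24 h, time-zero plates are TCA-fixed. Five concentrations (10-fold or ½log dilutions, DMSO stocks) are applied for 48 h at 37 °C, 5% CO₂. Cells are TCA-fixed, SRB-stained and read at 515 nm. IC₅₀ is taken from [(Ti−Tz)/(C−Tz)]×100 = 50.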"}, "[17]": {"tested_on": "HL-60(TB)", "assay": "Cytotoxicity against human HL-60(TB) cells assessed as cell growth at 10 uM after 48 hrs by sulforhodamine B assay", "type": "functional", "conditions": "HL-60, 48 h, read-out: Activity", "in_short": "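Five-concentration HL-60(TB) test in RPMI 1640 with 5% FBS and 2 mM L-glutamine. Cells are plated at 5,000–40,000/well and a TCA-fixed time-zero plate is read at drug addition after 24 h. Drug is dissolved in DMSO and given as five 10-fold or ½log dilutions for 48 h at 37 °C, 5% CO2. Settled cells are fixed with TCA, stained with SRB and read at 515 nm.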"}, "[18]": {"tested_on": "HOP-92", "assay": "Cytotoxicity against human HOP92 cells assessed as cell growth at 10 uM after 48 hrs by sulforhodamine B assay", "type": "functional", "conditions": "HOP-92, 48 h, read-out: Activity"}, "[19]": {"tested_on": "NCI-H226", "assay": "Cytotoxicity against human NCI-H226 cells assessed as cell growth at 10 uM after 48 hrs by sulforhodamine B assay", "type": "functional", "conditions": "NCI-H226, 48 h, read-out: Activity"}, "[20]": {"tested_on": "HCC 2998", "assay": "Cytotoxicity against human HCC2998 cells assessed as cell growth at 10 uM after 48 hrs by sulforhodamine B assay", "type": "functional", "conditions": "HCC 2998, 48 h, read-out: Activity"}, "[21]": {"target": "High affinity nerve growth factor receptor (Homo sapiens) (UniProt P04629)", "assay": "Inhibition of NTRK1 at 10 uM by HotSpot assay"}, "[22]": {"target": "BDNF/NT-3 growth factors receptor (Homo sapiens) (UniProt Q16620)", "sequence (Q16620 32-822 limits assumed)": "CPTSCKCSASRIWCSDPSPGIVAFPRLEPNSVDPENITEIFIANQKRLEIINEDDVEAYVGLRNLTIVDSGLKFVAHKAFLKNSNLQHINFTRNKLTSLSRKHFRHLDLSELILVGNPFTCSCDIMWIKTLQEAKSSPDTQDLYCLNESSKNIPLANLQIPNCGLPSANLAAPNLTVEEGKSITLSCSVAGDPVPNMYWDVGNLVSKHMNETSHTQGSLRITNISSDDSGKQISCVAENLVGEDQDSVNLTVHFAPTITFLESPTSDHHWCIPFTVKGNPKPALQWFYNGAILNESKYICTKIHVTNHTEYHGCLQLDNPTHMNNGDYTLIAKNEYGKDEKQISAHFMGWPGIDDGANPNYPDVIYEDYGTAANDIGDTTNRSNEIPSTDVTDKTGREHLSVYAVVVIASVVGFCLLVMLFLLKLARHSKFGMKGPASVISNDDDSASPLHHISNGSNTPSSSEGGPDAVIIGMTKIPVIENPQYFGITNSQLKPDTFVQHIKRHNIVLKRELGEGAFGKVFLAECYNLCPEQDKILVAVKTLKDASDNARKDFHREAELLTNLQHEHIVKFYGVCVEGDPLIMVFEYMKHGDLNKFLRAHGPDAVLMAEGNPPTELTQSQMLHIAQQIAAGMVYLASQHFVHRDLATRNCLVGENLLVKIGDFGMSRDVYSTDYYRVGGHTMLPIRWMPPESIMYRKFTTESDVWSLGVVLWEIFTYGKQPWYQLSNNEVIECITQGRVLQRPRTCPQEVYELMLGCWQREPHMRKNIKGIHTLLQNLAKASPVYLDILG", "assay": "Inhibition of NTRK2 at 10 uM by HotSpot assay"}, "[23]": {"target": "Tyrosine-protein kinase Yes (Homo sapiens) (UniProt P07947)", "assay": "Inhibition of YES1 at 10 uM by HotSpot assay"}, "[24]": {"target": "RAC-alpha serine/threonine-protein kinase (Homo sapiens) (UniProt P31749)", "sequence (P31749 whole entry)": "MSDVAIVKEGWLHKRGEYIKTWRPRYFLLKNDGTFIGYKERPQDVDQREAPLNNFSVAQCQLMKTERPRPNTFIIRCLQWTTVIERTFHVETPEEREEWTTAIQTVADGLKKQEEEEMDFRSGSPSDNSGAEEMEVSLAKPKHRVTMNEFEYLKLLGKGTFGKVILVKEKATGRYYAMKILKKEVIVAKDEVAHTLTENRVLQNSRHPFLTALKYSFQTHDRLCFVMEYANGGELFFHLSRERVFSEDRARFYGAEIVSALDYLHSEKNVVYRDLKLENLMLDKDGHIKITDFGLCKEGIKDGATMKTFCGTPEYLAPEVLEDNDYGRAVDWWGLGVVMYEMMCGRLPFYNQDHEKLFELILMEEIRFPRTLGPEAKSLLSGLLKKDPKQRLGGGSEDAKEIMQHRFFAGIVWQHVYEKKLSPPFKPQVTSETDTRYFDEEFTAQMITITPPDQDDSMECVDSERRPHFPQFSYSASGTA", "assay": "Inhibition of AKT1 at 10 uM by HotSpot assay"}, "[25]": {"target": "Cyclin-dependent kinase 2/cyclin E1 (Homo sapiens) (UniProt P24864+P24941)", "assay": "Inhibition of CDK2/Cyclin E at 10 uM by HotSpot assay", "type": "protein-complex assay"}, "[26]": {"target": "Myotonin-protein kinase (Homo sapiens) (UniProt Q09013)", "sequence (Q09013 whole entry)": "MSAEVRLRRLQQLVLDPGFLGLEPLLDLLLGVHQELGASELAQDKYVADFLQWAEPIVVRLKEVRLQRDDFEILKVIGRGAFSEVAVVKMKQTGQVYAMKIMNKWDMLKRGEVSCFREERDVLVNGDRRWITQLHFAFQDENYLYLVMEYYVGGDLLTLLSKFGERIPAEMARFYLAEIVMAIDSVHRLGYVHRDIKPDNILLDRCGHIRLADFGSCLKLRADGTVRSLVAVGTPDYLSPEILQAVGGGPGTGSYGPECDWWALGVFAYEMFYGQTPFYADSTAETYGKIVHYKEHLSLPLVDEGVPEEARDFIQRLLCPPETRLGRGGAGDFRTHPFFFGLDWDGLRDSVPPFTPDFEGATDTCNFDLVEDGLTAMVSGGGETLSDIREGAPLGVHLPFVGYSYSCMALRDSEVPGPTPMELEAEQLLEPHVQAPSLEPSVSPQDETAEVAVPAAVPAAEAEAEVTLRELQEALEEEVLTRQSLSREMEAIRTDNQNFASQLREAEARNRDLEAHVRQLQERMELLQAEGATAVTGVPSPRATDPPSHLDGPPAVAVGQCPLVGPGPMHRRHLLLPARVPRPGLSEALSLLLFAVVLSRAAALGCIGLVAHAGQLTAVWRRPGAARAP", "assay": "Inhibition of DMPK at 10 uM by HotSpot assay"}, "[27]": {"target": "Epidermal growth factor receptor (Homo sapiens) (UniProt P00533)", "sequence (P00533 whole entry)": "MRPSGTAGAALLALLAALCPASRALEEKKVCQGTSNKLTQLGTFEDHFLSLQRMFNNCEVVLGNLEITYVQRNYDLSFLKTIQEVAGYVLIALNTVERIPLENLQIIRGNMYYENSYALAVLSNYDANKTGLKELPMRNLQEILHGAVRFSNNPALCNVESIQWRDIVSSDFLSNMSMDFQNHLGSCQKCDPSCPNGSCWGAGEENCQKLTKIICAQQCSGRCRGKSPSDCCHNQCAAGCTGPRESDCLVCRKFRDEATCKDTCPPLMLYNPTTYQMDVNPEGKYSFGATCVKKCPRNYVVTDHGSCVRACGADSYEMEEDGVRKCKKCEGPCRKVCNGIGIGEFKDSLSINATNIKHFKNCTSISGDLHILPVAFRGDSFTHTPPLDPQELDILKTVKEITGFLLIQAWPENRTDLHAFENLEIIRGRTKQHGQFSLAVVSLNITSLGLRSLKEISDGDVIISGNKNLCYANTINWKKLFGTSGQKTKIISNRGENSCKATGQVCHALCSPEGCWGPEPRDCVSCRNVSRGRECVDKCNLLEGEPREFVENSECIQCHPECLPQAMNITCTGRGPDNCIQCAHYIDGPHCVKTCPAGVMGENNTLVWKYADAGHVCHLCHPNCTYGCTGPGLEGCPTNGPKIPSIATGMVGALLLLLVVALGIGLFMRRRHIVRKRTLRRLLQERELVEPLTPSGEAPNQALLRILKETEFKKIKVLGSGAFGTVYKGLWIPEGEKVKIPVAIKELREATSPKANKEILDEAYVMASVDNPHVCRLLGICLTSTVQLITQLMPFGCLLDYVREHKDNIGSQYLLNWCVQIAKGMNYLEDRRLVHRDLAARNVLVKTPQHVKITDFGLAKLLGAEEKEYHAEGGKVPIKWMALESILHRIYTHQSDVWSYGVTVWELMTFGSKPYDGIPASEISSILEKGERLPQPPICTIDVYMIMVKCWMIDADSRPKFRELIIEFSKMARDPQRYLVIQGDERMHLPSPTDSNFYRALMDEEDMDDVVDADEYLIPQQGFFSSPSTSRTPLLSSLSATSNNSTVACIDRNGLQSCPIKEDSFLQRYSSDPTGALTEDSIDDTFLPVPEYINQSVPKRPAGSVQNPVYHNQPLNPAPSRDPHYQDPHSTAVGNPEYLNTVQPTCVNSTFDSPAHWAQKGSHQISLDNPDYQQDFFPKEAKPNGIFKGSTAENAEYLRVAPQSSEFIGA", "assay": "Inhibition of EGFR at 10 uM by HotSpot assay"}, "[28]": {"target": "Focal adhesion kinase 1 (Homo sapiens) (UniProt Q05397)", "sequence (Q05397 2-1052 limits assumed)": "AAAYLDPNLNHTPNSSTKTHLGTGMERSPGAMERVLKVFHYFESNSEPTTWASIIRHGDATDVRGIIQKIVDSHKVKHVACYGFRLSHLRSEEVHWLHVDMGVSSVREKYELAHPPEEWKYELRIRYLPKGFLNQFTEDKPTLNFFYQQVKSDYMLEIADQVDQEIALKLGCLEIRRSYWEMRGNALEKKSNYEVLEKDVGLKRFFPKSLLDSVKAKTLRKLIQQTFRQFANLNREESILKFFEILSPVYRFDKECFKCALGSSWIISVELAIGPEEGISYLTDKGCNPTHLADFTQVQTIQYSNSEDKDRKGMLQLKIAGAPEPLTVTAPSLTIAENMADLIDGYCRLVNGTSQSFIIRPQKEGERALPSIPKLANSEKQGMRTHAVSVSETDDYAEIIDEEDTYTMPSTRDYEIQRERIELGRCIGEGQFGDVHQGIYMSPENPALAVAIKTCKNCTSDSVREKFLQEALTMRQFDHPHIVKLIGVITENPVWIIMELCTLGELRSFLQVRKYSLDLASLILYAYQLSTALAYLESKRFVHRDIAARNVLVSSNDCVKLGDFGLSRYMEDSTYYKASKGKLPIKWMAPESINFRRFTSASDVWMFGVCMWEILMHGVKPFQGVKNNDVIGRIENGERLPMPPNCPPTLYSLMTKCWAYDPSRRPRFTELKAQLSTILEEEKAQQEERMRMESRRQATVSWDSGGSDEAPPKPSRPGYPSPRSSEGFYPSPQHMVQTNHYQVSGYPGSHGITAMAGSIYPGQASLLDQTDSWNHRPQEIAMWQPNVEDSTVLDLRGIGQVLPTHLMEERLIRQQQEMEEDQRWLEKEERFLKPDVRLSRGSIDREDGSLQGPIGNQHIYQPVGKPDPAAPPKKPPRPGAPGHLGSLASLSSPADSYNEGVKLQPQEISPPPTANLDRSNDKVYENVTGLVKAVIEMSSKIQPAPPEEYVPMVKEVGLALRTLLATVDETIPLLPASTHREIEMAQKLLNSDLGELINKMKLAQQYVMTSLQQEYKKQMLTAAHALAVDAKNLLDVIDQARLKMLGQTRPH", "assay": "Inhibition of PTK2 at 10 uM by HotSpot assay"}, "[29]": {"target": "Homeodomain-interacting protein kinase 1 (Homo sapiens) (UniProt Q86Z02)", "assay": "Inhibition of HIPK1 at 10 uM by HotSpot assay"}, "[30]": {"target": "Insulin-like growth factor 1 receptor (Homo sapiens) (UniProt P08069)", "assay": "Inhibition of IGF1R at 10 uM by HotSpot assay"}, "[31]": {"target": "Mitogen-activated protein kinase 8 (Homo sapiens) (UniProt P45983)", "assay": "Inhibition of JNK1 at 10 uM by HotSpot assay"}, "[32]": {"target": "Mitogen-activated protein kinase 14 (Homo sapiens) (UniProt Q16539)", "sequence (Q16539 whole entry)": "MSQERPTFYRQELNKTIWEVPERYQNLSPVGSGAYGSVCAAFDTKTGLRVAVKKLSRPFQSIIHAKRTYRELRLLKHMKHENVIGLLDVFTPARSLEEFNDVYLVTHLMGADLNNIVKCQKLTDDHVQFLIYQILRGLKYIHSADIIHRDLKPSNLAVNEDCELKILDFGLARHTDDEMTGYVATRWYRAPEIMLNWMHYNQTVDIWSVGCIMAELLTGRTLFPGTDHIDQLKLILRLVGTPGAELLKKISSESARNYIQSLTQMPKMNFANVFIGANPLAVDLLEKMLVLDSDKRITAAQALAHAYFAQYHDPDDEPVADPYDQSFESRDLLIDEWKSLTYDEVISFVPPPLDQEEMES", "assay": "Inhibition of p38alpha at 10 uM by HotSpot assay"}, "[33]": {"target": "Serine/threonine-protein kinase PAK 2 (Homo sapiens) (UniProt Q13177)", "sequence (Q13177 whole entry)": "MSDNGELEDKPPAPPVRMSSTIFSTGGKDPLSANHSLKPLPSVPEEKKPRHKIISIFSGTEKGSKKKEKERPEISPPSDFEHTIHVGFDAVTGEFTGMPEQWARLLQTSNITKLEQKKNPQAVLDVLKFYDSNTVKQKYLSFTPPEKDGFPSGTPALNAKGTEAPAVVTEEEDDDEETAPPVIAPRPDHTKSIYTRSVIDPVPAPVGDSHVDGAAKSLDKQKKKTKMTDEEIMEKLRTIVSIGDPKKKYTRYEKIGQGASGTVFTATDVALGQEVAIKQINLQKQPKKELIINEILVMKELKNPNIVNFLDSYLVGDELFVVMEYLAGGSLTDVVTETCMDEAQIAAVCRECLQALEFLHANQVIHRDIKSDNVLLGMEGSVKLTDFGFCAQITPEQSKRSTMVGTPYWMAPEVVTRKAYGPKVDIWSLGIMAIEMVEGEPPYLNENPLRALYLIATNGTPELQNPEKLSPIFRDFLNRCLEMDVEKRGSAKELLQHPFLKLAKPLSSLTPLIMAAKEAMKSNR", "assay": "Inhibition of PAK2 at 10 uM by HotSpot assay"}, "[34]": {"target": "[Pyruvate dehydrogenase (acetyl-transferring)] kinase isozyme 1, mitochondrial (Homo sapiens) (UniProt Q15118)", "assay": "Inhibition of PDK1 at 10 uM by HotSpot assay"}}, "data": [{"smiles": "CC(=O)c1ccccc1-c1ccc(-c2ccnc(NC(=O)Nc3cc(N4CCOCC4)cc(C(F)(F)F)c3)n2)cn1", "values": [{"measurement": "growth at 0.001 µM", "setting": "[1]", "result": 101, "unit": "%"}, {"measurement": "growth at 0.001 µM", "setting": "[2]", "result": 103, "unit": "%"}, {"measurement": "growth at 0.001 µM", "setting": "[3]", "result": 88, "unit": "%"}, {"measurement": "growth at 0.001 µM", "setting": "[4]", "result": 105, "unit": "%"}, {"measurement": "growth at 0.001 µM", "setting": "[5]", "result": 100, "unit": "%"}, {"measurement": "growth at 0.1 µM", "setting": "[6]", "result": 87, "unit": "%"}, {"measurement": "growth at 0.1 µM", "setting": "[7]", "result": 91, "unit": "%"}, {"measurement": "growth at 0.01 µM", "setting": "[8]", "result": 102, "unit": "%"}, {"measurement": "growth at 0.01 µM", "setting": "[9]", "result": 102, "unit": "%"}, {"measurement": "growth at 0.01 µM", "setting": "[10]", "result": 113, "unit": "%"}, {"measurement": "growth at 10 µM", "setting": "[11]", "result": 91, "unit": "%"}, {"measurement": "growth at 1 µM", "setting": "[12]", "result": 93, "unit": "%"}, {"measurement": "growth at 1 µM", "setting": "[13]", "result": 78, "unit": "%"}, {"measurement": "growth at 1 µM", "setting": "[14]", "result": -2, "unit": "%"}, {"measurement": "growth at 0.01 µM", "setting": "[15]", "result": 108, "unit": "%"}, {"measurement": "GI50", "setting": "[16]", "result": "> 100", "unit": "µM"}, {"measurement": "TGI", "setting": "[16]", "result": "> 100", "unit": "µM"}, {"measurement": "CC50", "setting": "[16]; read-out: LC50 (the source's name)", "result": "> 100", "unit": "µM"}, {"measurement": "growth at 10 µM", "setting": "[17]", "result": 107, "unit": "%"}, {"measurement": "growth at 10 µM", "setting": "[18]", "result": 20, "unit": "%"}, {"measurement": "growth at 10 µM", "setting": "[19]", "result": 71, "unit": "%"}, {"measurement": "growth at 10 µM", "setting": "[20]", "result": 135, "unit": "%"}]}, {"smiles": "CC(=O)Nc1cccc(-c2ccc(-c3ccnc(NC(=O)Nc4cc(C(F)(F)F)cc(C(F)(F)F)c4)n3)cn2)c1.Cl", "values": [{"measurement": "inhibition", "setting": "[21]", "result": "< 50", "unit": "%"}, {"measurement": "inhibition", "setting": "[22]", "result": "< 50", "unit": "%"}, {"measurement": "inhibition", "setting": "[23]", "result": "< 50", "unit": "%"}, {"measurement": "inhibition", "setting": "[24]", "result": "< 50", "unit": "%"}, {"measurement": "inhibition", "setting": "[25]", "result": "< 50", "unit": "%"}, {"measurement": "inhibition", "setting": "[26]", "result": "< 50", "unit": "%"}, {"measurement": "inhibition", "setting": "[27]", "result": "< 50", "unit": "%"}, {"measurement": "inhibition", "setting": "[28]", "result": "< 50", "unit": "%"}, {"measurement": "inhibition", "setting": "[29]", "result": "< 50", "unit": "%"}, {"measurement": "inhibition", "setting": "[30]", "result": "< 50", "unit": "%"}, {"measurement": "inhibition", "setting": "[31]", "result": "< 50", "unit": "%"}, {"measurement": "inhibition", "setting": "[32]", "result": "< 50", "unit": "%"}, {"measurement": "inhibition", "setting": "[33]", "result": "< 50", "unit": "%"}, {"measurement": "inhibition", "setting": "[34]", "result": "< 50", "unit": "%"}]}]}
